{
  "source": "paper PMC6925959",
  "about": "(Journal of medicinal chemistry, 2019)",
  "key": {"[1]": {"test_system": "SK-OV-3 (ovarian) cancer cell line", "experiment": "SRB growth inhibition assay, SK-OV-3", "format": "cell-based", "conditions": "Homo sapiens, SK-OV-3, 48 h, read-out: GI50 (μM) SRB assay SK-OV-3"}, "[2]": {"test_system": "NCI-H460 (lung) cancer cell line", "experiment": "SRB growth inhibition assay, NCI-H460", "format": "cell-based, human", "conditions": "read-out: GI50 (μM) SRB assay NCI-H460"}, "[3]": {"test_system": "DU-145 (prostate) cancer cell line", "experiment": "SRB growth inhibition assay, DU-145", "format": "cell-based, human", "conditions": "read-out: GI50 (μM) SRB assay DU-145"}, "[4]": {"test_system": "purified bovine brain tubulin", "experiment": "Inhibition of tubulin polymerization", "format": "biochemical", "conditions": "cell-free assay"}, "[5]": {"test_system": "tubulin", "experiment": "Inhibition of [3H]colchicine binding to tubulin", "conditions": "1.0 µM tubulin, 5.0 µM [3H]colchicine"}, "[6]": {"test_system": "PC3-DAB2IP-luc human prostate tumor xenograft", "experiment": "In vivo vascular disruption by dynamic bioluminescence imaging", "set-up": "species or system rat", "outline": "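Three male […] rats (about 6 weeks old, 100-120 g) carried s.c. right-thigh PC3-DAB2IP-luc tumors (5 X 10⁵ cells in 30% Matrigel), treated once tumors reached ≥1 cm diameter. Prodrug in saline was given IP as single or sequential doses, with CA4P IP as control. Under 3% isoflurane, 120 mg/kg D-luciferin was injected s.c. in the neck, fresh at each session. Tumor-ROI light emission was imaged over about 30 min at baseline, 4 h and 24 h.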"}, "[7]": {"test_system": "tumor vasculature", "conditions": "30 mg/kg, rats; cited from earlier work"}},
  "note": "Entries after “also recorded” stand apart in the source; their conditions may differ. Where two headings read alike, the source gives them in different places.",
  "data": [
    {"molecule": "COc1ccc2c(c1O)CCCC=C2c1cc(OC)c(OC)c(OC)c1", "note": "[KGP18, 3-Methoxy-9-(3,4,5-trimethoxyphenyl)-6,7-dihydro-5H-benzo[7]annulen-4-ol, reference compound]", "values": [
      {"measurement": "GI50", "setting": "[1]", "result": 0.0543, "unit": "nM"},
      {"measurement": "GI50", "setting": "[2]; Homo sapiens, NCI-H460, 48 h", "result": 0.0418, "unit": "nM"},
      {"measurement": "GI50", "setting": "[3]; Homo sapiens, DU-145, 48 h", "result": 0.0249, "unit": "nM"}
    ]},
    {"molecule": "COc1cc(C2=CCCCc3c2ccc(OC)c3OCCO)cc(OC)c1OC", "note": "[Compound 11, 2-((3-Methoxy-9-(3,4,5-trimethoxyphenyl)-6,7-dihydro-5H-benzo[7]annulen-4-yl)oxy)ethan-1-ol]", "values": [
      {"measurement": "Inhibition of tubulin polymerization (in words)", "setting": "[4]", "result": "loss of inhibitory activity"}
    ]},
    {"molecule": "COCCOCCOc1c(OC)ccc2c1CCCC=C2c1cc(OC)c(OC)c(OC)c1", "note": "[Compound 8, 3-Methoxy-4-(2-(2-methoxyethoxy)ethoxy)-9-(3,4,5-trimethoxyphenyl)-6,7-dihydro-5H-benzo[7]annulene]", "values": [
      {"measurement": "Inhibition of tubulin polymerization (in words)", "setting": "[4]", "result": "loss of inhibitory activity"}
    ]},
    {"molecule": "COc1ccc2c(c1O)CC=CC=C2c1cc(OC)c(OC)c(OC)c1", "note": "[Compound 68, 3-Methoxy-9-(3,4,5-trimethoxyphenyl)-5H-benzo[7]annulen-4-ol]", "values": [
      {"measurement": "GI50", "setting": "[1]", "result": 6.9, "unit": "nM"},
      {"measurement": "GI50", "setting": "[3]; Homo sapiens, DU-145, 48 h", "result": 97.6, "unit": "nM"}
    ]},
    {"molecule": "COc1cc(C2(O)C=CCCc3c2ccc(OC)c3OC)cc(OC)c1OC", "note": "(stereo not drawn) [Compound 56, 1,2-Dimethoxy-5-(3,4,5-trimethoxyphenyl)-8,9-dihydro-5H-benzo[7]annulen-5-ol]", "values": [
      {"measurement": "% Inhibition of colchicine binding ± SD", "setting": "[5]; compound at 5 μM", "result": "0 (5 μM) %"},
      {"measurement": "Inhibition of tubulin polymerization (in words)", "setting": "[4]", "result": "lack of tubulin activity"}
    ]},
    {"molecule": "COc1cc(C2CCc3c(ccc(OC)c3OC)C(=O)C2)cc(OC)c1OC", "note": "(stereo not drawn) [Compound 57, 1,2-Dimethoxy-7-(3,4,5-trimethoxyphenyl)-6,7,8,9-tetrahydro-5H-benzo[7]annulen-5-one]", "values": [
      {"measurement": "% Inhibition of colchicine binding ± SD", "setting": "[5]; compound at 5 μM", "result": "0 (5 μM) %"},
      {"measurement": "Inhibition of tubulin polymerization (in words)", "setting": "[4]", "result": "lack of activity"}
    ]},
    {"molecule": "COc1cc(C2=CC=CCc3c2ccc(OC)c3OP(=O)([O-])[O-])cc(OC)c1OC.[Na+].[Na+]", "note": "[Compound 69, Sodium 3-methoxy-9-(3,4,5-trimethoxyphenyl)-5H-benzo[7]annulen-4-yl phosphate]", "values": [
      {"measurement": "GI50", "setting": "[1]", "result": 15.3, "unit": "nM"},
      {"measurement": "Inhibition of tubulin polymerization (in words)", "setting": "[4]", "result": "inactive"},
      {"measurement": "GI50", "setting": "[3]; Homo sapiens, DU-145, 48 h", "result": 23.9, "unit": "nM"},
      {"measurement": "Change in BLI light emission / vascular perturbation", "setting": "[6]; 10 mg/kg IP, rat", "result": "minimal change in light emission; also recorded: no vascular perturbation"},
      {"measurement": "Recovery of BLI signal", "setting": "[6]; 40 mg/kg IP, 24 h, rat", "result": "substantial recovery"},
      {"measurement": "Appearance of the rats", "setting": "[6]; 40 mg/kg IP, 48 h", "result": "appeared healthy"},
      {"measurement": "Tolerability", "setting": "[6]; 80 mg/kg IP, rat", "result": "well tolerated"},
      {"measurement": "Vascular disruption at the higher dose", "setting": "[6]; 80 mg/kg IP, rat, compared with 40 mg/kg", "result": "did not show additional vascular disruption"}
    ]},
    {"molecule": "COc1ccc2c(c1O)CCCC(O)C2(O)c1cc(OC)c(OC)c(OC)c1", "note": "(stereo not drawn) [Compound 15, 2-Methoxy-5-(3,4,5-trimethoxyphenyl)-6,7,8,9-tetrahydro-5H-benzo[7]annulene-1,5,6-triol]", "values": [
      {"measurement": "% Inhibition of colchicine binding ± SD", "setting": "[5]; compound at 5 μM", "result": "0 (5 μM) %"}
    ]},
    {"molecule": "COc1ccc(/C=C\\c2cc(OC)c(OC)c(OC)c2)cc1O", "note": "[CA4, combretastatin A-4, reference compound]", "values": [
      {"measurement": "% Inhibition of colchicine binding ± SD", "setting": "[5]; compound at 1 μM", "result": "84 ± 3", "unit": "%"}
    ]},
    {"molecule": "COc1ccc(/C=C\\c2cc(OC)c(OC)c(OC)c2)cc1OP(=O)([O-])[O-].[Na+].[Na+]", "note": "[CA4P, combretastatin A-4 phosphate, reference compound]", "values": [
      {"measurement": "Extent and longevity of diminished BLI signal compared with 40 mg/kg 69", "setting": "[6]; 30 mg/kg IP, rat", "result": "very similar effect"},
      {"measurement": "Vascular shutdown", "setting": "[7]", "result": "extensive vascular shutdown"}
    ]},
    {"molecule": "N-(1-hydroxy-2-methoxy-5-(3,4,5-trimethoxyphenyl)-6,7,8,9-tetrahydro-5H-benzo[7]annulen-7-yl)acetamide [Compound 49]", "values": [
      {"measurement": "% Inhibition of colchicine binding ± SD", "setting": "[5]; compound at 5 μM", "result": "0.4 ± 0.6 (5 μM) %"},
      {"measurement": "GI50", "setting": "[2]; NCI-H460, 48 h treatment", "result": 334, "unit": "nM"},
      {"measurement": "GI50", "setting": "[3]; DU-145, 48 h treatment", "result": 1200, "unit": "nM"}
    ]},
    {"molecule": "COc1ccc2c(c1CO)CCCC=C2c1cc(OC)c(OC)c(OC)c1", "note": "[Compound 28, (3-Methoxy-9-(3,4,5-trimethoxyphenyl)-6,7-dihydro-5H-benzo[7]annulen-4-yl)methanol]", "values": [
      {"measurement": "GI50", "setting": "[1]", "result": 40.3, "unit": "nM"}
    ]}
  ]
}
